Test results as given in ChEMBL document CHEMBL3745639, “Structure-activity relationships for lipoprotein lipase agonists that lower plasma triglycerides in vivo” (Eur J Med Chem, 2015).
The source made the active and inactive calls. The rule behind the calls is not given here.

How the values were obtained:
[1] = target: T1, Lipoprotein lipase (Bos taurus) (UniProt P11151); test: Induction of bovine LPL stabilization using intralipid as substrate at 6.25 uM preincubated for 10 mins with human recombinant ANGPTL4 followed by substrate addition measured after 45 mins relative to control
T1 sequence (whole entry): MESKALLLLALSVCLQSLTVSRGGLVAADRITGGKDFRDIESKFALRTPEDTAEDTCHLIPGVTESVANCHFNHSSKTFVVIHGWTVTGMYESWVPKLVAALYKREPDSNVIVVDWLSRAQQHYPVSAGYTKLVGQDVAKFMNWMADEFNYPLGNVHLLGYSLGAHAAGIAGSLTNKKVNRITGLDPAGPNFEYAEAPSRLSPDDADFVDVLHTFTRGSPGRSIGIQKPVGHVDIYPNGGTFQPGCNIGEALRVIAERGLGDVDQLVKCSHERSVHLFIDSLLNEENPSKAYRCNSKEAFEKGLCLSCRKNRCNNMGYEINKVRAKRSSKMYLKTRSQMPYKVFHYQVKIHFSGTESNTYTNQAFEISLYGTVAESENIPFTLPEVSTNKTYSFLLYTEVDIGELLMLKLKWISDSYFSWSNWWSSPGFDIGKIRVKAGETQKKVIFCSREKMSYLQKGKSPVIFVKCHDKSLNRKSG
Procedure, shortened: (§1)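 Compound in DMSO in buffer (50 mM potassium phosphate pH 7.4, 0.15 M NaCl, 0.01% Triton X-100), with human ANGPTL4 N-terminal fragment (aa 26-184, 75 nM final) and bovine LPL (15 nM final). Preincubated 10 min at 25 °C with shaking. Stopped after 45 min with 2.5% Triton X-100, and NEFA measured enzymatically. Activity normalised between DMSO+LPL+ANGPTL4 (0%) and DMSO+LPL (100%).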

[2] = target: T1, Lipoprotein lipase (Bos taurus); test: Induction of bovine LPL stabilization using intralipid as substrate at 12.5 uM preincubated for 10 mins with human recombinant ANGPTL4 followed by substrate addition measured after 45 mins relative to control; procedure, shortened: as §1
[3] = Apparent permeability across apical to basolateral side in human Caco2 cells at 10 uM after 15 to 60 mins; assay type: ADME, cell-based; settings: Caco-2
Procedure, shortened: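 Caco-2 monolayers washed with pre-warmed HBSS, then donor solution applied. Transport run with apical pH 6.5 and basolateral pH 7.4. Monolayer integrity checked by TEER and by mannitol permeability. Papp derived from transport rates.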

[4] = Fraction unbound in human plasma at 10 uM after 4 hrs by rapid equilibrium dialysis method; assay type: ADME, cell-free
Procedure, shortened: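 Rapid equilibrium dialysis of pooled human plasma from two male and two female non-smoking donors. Compound typically 10 μM final, dialysed against isotonic phosphate buffer pH 7.4 at 37 °C for 4 h with rapid rotation. Proteins precipitated with methanol containing warfarin internal standard, then both compartments analysed by LC-MS/MS.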

[5] = Half life in human liver microsomes at 1 uM; assay type: ADME
Procedure, shortened: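 Pooled liver microsomes (0.5 mg/ml) with compound at 1 μM in 0.1 M phosphate buffer pH 7.4. Reaction started with NADPH 1 mM. Sampled at 0, 5, 15 and 40 min in duplicate, quenched with acetonitrile containing warfarin, then LC-MS/MS.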

Mus musculus = test: Hypolipidemic activity in C57B16/J mouse assessed as reduction in plasma triglyceride level at 10 mg/kg, ip qd administered for 4 days followed by olive oil injection through oral gavage one hour post last dose measured at 180 mins; assay type: functional, organism-based
Procedure, shortened: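 Female C57B16/J mice, 8-9 weeks, about 18 g, n = 8/group. Given 10 mg/kg i.p. once daily for 4 days, 0.5 ml in PBS pH 7.4 with 3% DMSO and 0.2% Triton X-100. Fasted 8 h before the last dose, then 0.2 ml oral olive oil gavage 1 h after it. Tail-vein EDTA plasma taken at baseline and every 60 min to 180 min. TG measured enzymatically, reported as mean ± SD.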

[6] = Kinetic aqueous solubility of the compound in PBS at pH 1.2 after 2 hrs by LC-Ms analysis; assay type: physicochemical; settings: read-out: Kinetic_solubility
Procedure, shortened: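 Kinetic solubility from a 10 mM DMSO stock diluted 1:100 (1% DMSO, maximum detectable 0.1 mM) into PBS pH 7.4 or HCl-adjusted PBS at about pH 1.2. Incubated at 37 °C for 2 h in sealed glass vials, centrifuged at 10000 x g, 37 °C, 20 min, then LC-MS/MS.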

Bile acid receptor = target: T2, Bile acid receptor (Homo sapiens, UniProt Q96RI1); test: Agonist activity at FXR (unknown origin)
T2 sequence (Q96RI1 whole entry): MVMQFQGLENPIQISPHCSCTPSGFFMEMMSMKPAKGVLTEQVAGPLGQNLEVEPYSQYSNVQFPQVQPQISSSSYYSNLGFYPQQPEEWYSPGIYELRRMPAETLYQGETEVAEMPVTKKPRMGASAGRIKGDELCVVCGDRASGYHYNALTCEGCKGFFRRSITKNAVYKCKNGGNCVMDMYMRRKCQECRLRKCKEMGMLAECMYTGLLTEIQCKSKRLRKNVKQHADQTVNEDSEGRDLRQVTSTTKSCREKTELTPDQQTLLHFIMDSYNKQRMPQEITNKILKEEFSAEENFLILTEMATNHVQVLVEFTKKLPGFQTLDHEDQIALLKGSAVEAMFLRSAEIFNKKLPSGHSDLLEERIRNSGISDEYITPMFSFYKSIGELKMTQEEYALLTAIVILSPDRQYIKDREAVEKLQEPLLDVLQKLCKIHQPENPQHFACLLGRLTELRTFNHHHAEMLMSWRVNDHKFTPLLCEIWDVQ
Procedure, shortened: (§2)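 Single agonist-mode profiling at ten concentrations against FXR, PPARα, PPARγ and RXRα, run as an outside screening service.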

[7] = target: T3, Peroxisome proliferator-activated receptor gamma (Homo sapiens, UniProt P37231); test: Agonist activity at PPARgamma (unknown origin); procedure, shortened: as §2
T3 sequence (P37231 whole entry): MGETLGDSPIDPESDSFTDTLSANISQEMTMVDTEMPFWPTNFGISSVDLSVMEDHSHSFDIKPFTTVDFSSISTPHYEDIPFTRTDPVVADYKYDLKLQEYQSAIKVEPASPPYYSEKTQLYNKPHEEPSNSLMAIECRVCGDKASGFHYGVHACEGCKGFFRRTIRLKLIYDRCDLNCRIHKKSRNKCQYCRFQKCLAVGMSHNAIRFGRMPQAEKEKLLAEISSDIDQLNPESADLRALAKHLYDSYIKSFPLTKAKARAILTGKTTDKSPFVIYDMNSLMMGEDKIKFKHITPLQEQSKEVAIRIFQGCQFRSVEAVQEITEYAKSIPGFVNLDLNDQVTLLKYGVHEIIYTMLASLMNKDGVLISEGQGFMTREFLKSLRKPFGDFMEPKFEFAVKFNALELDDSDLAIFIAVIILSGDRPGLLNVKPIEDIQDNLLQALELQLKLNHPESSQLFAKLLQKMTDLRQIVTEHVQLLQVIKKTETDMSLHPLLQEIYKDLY

Activity [1]: 16%
Activity [2]: 75.6%
Papp A→B at 10 µM [3]: 23 ×10⁻⁶ cm/s
Fu [4]: < 0.01%
half-life at 1 µM [5]: > 1.33 h
solubility kinetic at 2 h [6]: < 2 µM
EC50 (Bile acid receptor): > 100 µM
EC50 [7]: > 100 µM
Structure (SMILES): Cc1ccc(NC(=O)c2cc(-n3cc4ccc(C(=O)O)cc4n3)ccc2N2CCCCC2)cc1
Activity (Mus musculus): Active
